# Results reported in ChEMBL document CHEMBL3621182, “Adenosine analogs as inhibitors of tyrosyl-tRNA synthetase: Design, synthesis and antibacterial evaluation” (Bioorg Med Chem, 2015).
# Legend:
# [1] = Inhibition of Staphylococcus aureus tyrosyl-tRNA synthetase expressed in Escherichia coli assessed as reduction in tRNA aminoacylation pre-incubated for 10 mins before addition of Escherichia coli MRE600 tRNA and L-tyrosine
# Outline: (§1)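 Tritiated tyrosine aminoacylation at 37°C. Mix (final): 100 mM Tris/Cl pH 7.9, 50 mM KCl, 16 mM MgCl2, 5 mM ATP, 3 mM DTT, 4 mg/ml E. coli MRE600 tRNA, 10 µM L-tyrosine including 0.3 µM L-[ring-3,5-3H]tyrosine. TyrRS (0.2 nM) preincubated 10 min at room temperature with a range of inhibitor concentrations. TCA precipitation onto filters, scintillation counting. Linear rates, under 50% tRNA acylation; IC50 at half activity.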
# [2] = test system: Escherichia coli; experiment: Antimicrobial activity against Escherichia coli ATCC 8739 by MTT assay; assay type: functional
# Outline: (§2)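 Broth microdilution in LB medium with MTT read-out. Compound stock 1000 µg/ml in DMSO, diluted serially with sterile medium (50% v/v DMSO in PBS). Inoculum about 10^5 cfu/mL, incubated at 37°C. Then 3 mg/mL MTT in PBS added, 4-5 h at room temperature. Dye extracted with 10% SDS containing 5% isopropanol and HCl for 8-10 h. Absorbance at 570 nm gives MIC50.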
# [3] = test system: Staphylococcus aureus; experiment: Antimicrobial activity against Staphylococcus aureus ATCC 6538 by MTT assay; assay type: functional; outline: as §2
# [4] = test system: Pseudomonas aeruginosa; experiment: Antimicrobial activity against Pseudomonas aeruginosa ATCC 9027 by MTT assay; assay type: functional; outline: as §2
# [5] = Inhibition of Staphylococcus aureus tyrosyl-tRNA synthetase; outline: as §1
SMILES,IC50 [1] [µM],MIC50 [2] [µg/mL],MIC50 [3] [µg/mL],MIC50 [4] [µg/mL],IC50 [5] [µM]
CC1(C)O[C@@H]2[C@H](O1)[C@@H](COC(=O)Cc1ccccc1F)O[C@H]2n1cnc2c(N)ncnc21,44,25.7,> 100,25.5,
CC1(C)O[C@@H]2[C@H](O1)[C@@H](COC(=O)Cc1ccc(Br)cc1)O[C@H]2n1cnc2c(N)ncnc21,5.6,> 100,> 100,21.2,
CC1(C)O[C@@H]2[C@H](O1)[C@@H](COC(=O)Cc1ccc(Cl)c(Cl)c1)O[C@H]2n1cnc2c(N)ncnc21,> 100,34,40.2,19.3,
CC1(C)O[C@@H]2[C@H](O1)[C@@H](COC(=O)Cc1ccccc1Cl)O[C@H]2n1cnc2c(N)ncnc21,47,29,> 100,28,
Nc1ncnc2c1ncn2[C@@H]1O[C@H](COC(=O)c2cccc(F)c2)[C@@H](O)[C@H]1O,11,5.3,20.4,3.5,
CC1(C)O[C@@H]2[C@H](O1)[C@@H](COC(=O)Cc1ccc(Cl)cc1)O[C@H]2n1cnc2c(N)ncnc21,8.4,15.2,7.2,30.6,
Nc1ncnc2c1ncn2[C@@H]1O[C@H](COC(=O)c2ccc(Cl)cc2)[C@@H](O)[C@H]1O,43,28.1,> 100,19.3,
COc1ccc(CC(=O)OC[C@H]2O[C@@H](n3cnc4c(N)ncnc43)[C@@H]3OC(C)(C)O[C@@H]32)cc1OC,> 100,47.3,> 100,30.1,
O=C(O)c1cn(C2CC2)c2cc(N3CCNCC3)c(F)cc2c1=O [CIPROFLOXACIN],,0.67,,0.1,
N[C@@H](Cc1ccc(O)cc1)C(=O)N[C@H](C(=O)O)[C@H]1[C@H](O)[C@]2(O)CO[C@@H]([C@@H]2O)N1O,,,,,< 0.001
Cc1ccc(CC(=O)OC[C@H]2O[C@@H](n3cnc4c(N)ncnc43)[C@@H]3OC(C)(C)O[C@@H]32)cc1,17,27,> 100,14.1,
Nc1ncnc2c1ncn2[C@@H]1O[C@H](COC(=O)c2ccc(F)cc2)[C@@H](O)[C@H]1O,51,24.8,> 100,11.2,
CC1(C)O[C@@H]2[C@H](O1)[C@@H](COC(=O)Cc1ccc(F)cc1)O[C@H]2n1cnc2c(N)ncnc21,7.1,76.2,> 100,24.8,
CC1(C)O[C@@H]2[C@H](O1)[C@@H](COC(=O)Cc1cccc(Cl)c1)O[C@H]2n1cnc2c(N)ncnc21,6.3,27.8,44.9,22,
CC1(C)O[C@@H]2[C@H](O1)[C@@H](COC(=O)Cc1cccc(O)c1)O[C@H]2n1cnc2c(N)ncnc21,9.6,18.9,> 100,25.9,
CC1(C)O[C@@H]2[C@H](O1)[C@@H](COC(=O)Cc1cccc(F)c1)O[C@H]2n1cnc2c(N)ncnc21,1.1,60.3,> 100,12.9,
CC1(C)O[C@@H]2[C@H](O1)[C@@H](COC(=O)Cc1cccc(Br)c1)O[C@H]2n1cnc2c(N)ncnc21,3.7,40.6,38.3,18.8,
CC1(C)O[C@@H]2[C@H](O1)[C@@H](COC(=O)Cc1ccccc1O)O[C@H]2n1cnc2c(N)ncnc21,55,37.2,> 100,23,
CC1(C)O[C@@H]2[C@H](O1)[C@@H](COC(=O)Cc1ccc(O)cc1)O[C@H]2n1cnc2c(N)ncnc21,19,44.6,> 100,17.4,
Nc1ncnc2c1ncn2[C@@H]1O[C@H](COC(=O)c2ccc(Br)cc2)[C@@H](O)[C@H]1O,62,10.1,> 100,22.7,
Nc1ncnc2c1ncn2[C@@H]1O[C@H](COC(=O)c2cccc(Cl)c2)[C@@H](O)[C@H]1O,28,11.3,9.4,8.7,
CC1(C)S[C@@H]2[C@H](NC(=O)Cc3ccccc3)C(=O)N2[C@H]1C(=O)O [PENICILLIN G SODIUM],,,0.54,,

# The remaining lines, values ahead:
IC50 [1] [µM],MIC50 [2] [µg/mL],MIC50 [3] [µg/mL],MIC50 [4] [µg/mL],IC50 [5] [µM],SMILES
9.3,37,> 100,27.3,,Nc1ncnc2c1ncn2[C@@H]1O[C@H](COC(=O)Cc2cccc(O)c2)[C@@H](O)[C@H]1O
> 100,16.5,> 100,10.2,,COc1ccc(CC(=O)OC[C@H]2O[C@@H](n3cnc4c(N)ncnc43)[C@H](O)[C@@H]2O)cc1OC
97,19.4,48.5,21.4,,Nc1ncnc2c1ncn2[C@@H]1O[C@H](COC(=O)Cc2ccc(Cl)c(Cl)c2)[C@@H](O)[C@H]1O
0.8,1.3,9.2,0.08,,Nc1ncnc2c1ncn2[C@@H]1O[C@H](COC(=O)Cc2cccc(F)c2)[C@@H](O)[C@H]1O
6,20.2,49.2,35.1,,Nc1ncnc2c1ncn2[C@@H]1O[C@H](COC(=O)Cc2cccc(Cl)c2)[C@@H](O)[C@H]1O
8.1,7.7,13.8,19.9,,Nc1ncnc2c1ncn2[C@@H]1O[C@H](COC(=O)Cc2ccc(Cl)cc2)[C@@H](O)[C@H]1O
23,9.8,44.3,25.9,,Nc1ncnc2c1ncn2[C@@H]1O[C@H](COC(=O)Cc2ccc(O)cc2)[C@@H](O)[C@H]1O
47,7.4,> 100,26.7,,Nc1ncnc2c1ncn2[C@@H]1O[C@H](COC(=O)Cc2ccccc2Cl)[C@@H](O)[C@H]1O
65,> 100,> 100,87.3,,CCCC(=O)OC[C@H]1O[C@@H](n2cnc3c(N)ncnc32)[C@H](O)[C@@H]1O
93,> 100,> 100,> 100,,CCCCCCCC(=O)OC[C@H]1O[C@@H](n2cnc3c(N)ncnc32)[C@H](O)[C@@H]1O
3.3,38.1,> 100,27.4,,Nc1ncnc2c1ncn2[C@@H]1O[C@H](COC(=O)Cc2cccc(Br)c2)[C@@H](O)[C@H]1O
40,23.6,51.4,35.8,,Nc1ncnc2c1ncn2[C@@H]1O[C@H](COC(=O)Cc2ccccc2F)[C@@H](O)[C@H]1O
77,> 100,> 100,> 100,,CCCCCC(=O)OC[C@H]1O[C@@H](n2cnc3c(N)ncnc32)[C@H](O)[C@@H]1O
5.2,88.9,42.2,19.3,,Nc1ncnc2c1ncn2[C@@H]1O[C@H](COC(=O)Cc2ccc(Br)cc2)[C@@H](O)[C@H]1O
44,15.9,37.8,26,,Nc1ncnc2c1ncn2[C@@H]1O[C@H](COC(=O)Cc2ccccc2O)[C@@H](O)[C@H]1O
,77.6,> 100,58.2,,CC(=O)OC[C@H]1O[C@@H](n2cnc3c(N)ncnc32)[C@H](O)[C@@H]1O
39,33.7,67.4,21.9,,Nc1ncnc2c1ncn2[C@@H]1O[C@H](COC(=O)c2ccccc2)[C@@H](O)[C@H]1O
7.7,> 100,> 100,26.1,,Nc1ncnc2c1ncn2[C@@H]1O[C@H](COC(=O)Cc2ccc(F)cc2)[C@@H](O)[C@H]1O
15,16.4,47.4,11.8,,Cc1ccc(CC(=O)OC[C@H]2O[C@@H](n3cnc4c(N)ncnc43)[C@H](O)[C@@H]2O)cc1
> 100,> 100,> 100,> 100,,CCCCCCCCCC(=O)OC[C@H]1O[C@@H](n2cnc3c(N)ncnc32)[C@H](O)[C@@H]1O
